Data taken from ChEMBL document CHEMBL3259777, “The cannabinoid acids, analogs and endogenous counterparts” (Bioorg Med Chem, 2014).

Columns and labels:
Rattus norvegicus [1] = assay: Analgesic activity in rat assessed as reversal of mechanical hyperalgesia at 0.1 to 1 mg/kg, po; assay type: functional; conditions: dose mg/kg 0.1-1
Rattus norvegicus [2] = assay: Reversal of PAF-induced allodynia in ip dosed rat after 40 to 60 mins by paw withdrawal test; assay type: functional
Summary of the method: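 Rat tonic inflammatory pain model with platelet-activating factor injected into the hind paw. Doses of 3, 4.5, 6.8, 10.1 and 15.2 mg/kg given i.p. Paw withdrawal threshold to mechanical pressure read 40-60 min post-drug. Approximate ED-50 estimated from the dose-response curve for reversal of PAF-induced allodynia.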

Cannabinoid receptor 1 = Cannabinoid receptor 1 (Homo sapiens, UniProt P21554); assay: Binding affinity to CB1 receptor (unknown origin)
Chain of Cannabinoid receptor 1 (P21554 whole entry): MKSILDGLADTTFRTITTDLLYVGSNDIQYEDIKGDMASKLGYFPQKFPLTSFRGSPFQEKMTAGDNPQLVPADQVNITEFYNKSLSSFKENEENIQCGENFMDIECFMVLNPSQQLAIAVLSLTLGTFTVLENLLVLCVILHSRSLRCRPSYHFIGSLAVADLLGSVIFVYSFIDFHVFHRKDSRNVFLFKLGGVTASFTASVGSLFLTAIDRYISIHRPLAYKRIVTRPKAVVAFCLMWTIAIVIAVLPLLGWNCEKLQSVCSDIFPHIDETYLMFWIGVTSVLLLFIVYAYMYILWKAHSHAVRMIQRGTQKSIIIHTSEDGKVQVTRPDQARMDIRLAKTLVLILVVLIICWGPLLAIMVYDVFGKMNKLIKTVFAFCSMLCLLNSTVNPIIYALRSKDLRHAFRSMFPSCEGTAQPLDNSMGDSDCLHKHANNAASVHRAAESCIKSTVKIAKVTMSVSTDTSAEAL

Mus musculus [3] = assay: Antiinflammatory activity in mouse assessed as reduction of IL-1beta/TNF-alpha-induced leukocyte count in air pouches at 0.1 mg/kg/day; assay type: functional; parameters: scale not given: the % may be the effect or the level left
Summary of the method: (§1)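 Mouse acute inflammation: IL-1β and TNFα injected into air pouches formed on the back. Drug dosed daily, and leukocytes counted in pouch exudates.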

Mus musculus [4] = assay: Antiinflammatory activity in mouse assessed as reduction of IL-1beta/TNF-alpha-induced leukocyte count in air pouches at 0.2 mg/kg/day; assay type: functional; parameters: scale not given: the % may be the effect or the level left; summary of the method: as §1
Mus musculus [5] = assay: Antiinflammatory activity in mouse assessed as adhering leukocytes at 1 mg/kg, po after 6 hrs relative to vehicle-treated control; assay type: functional
Summary of the method: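 Given orally in oil over 0.01 to 1.0 mg/kg. Peritoneal cells collected from mice 6 hours after dosing and cultured 18-20 hours before leukocyte adhesion was measured. Compared with vehicle-dosed mice.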

[6] = Inhibition of MMP-3 release in TNF alpha-induced HFLS cells at 10 uM; assay type: functional; conditions: Homo sapiens
[7] = Induction of LXA4 production in HFLS cells at 1 to 30 uM incubated for 1 hr followed by TNF-alpha challenge for 18 hrs by ELISA relative to control; assay type: functional, Homo sapiens
Blood [8] = assay: Induction of LXA4 production in human blood at 1 to 30 uM incubated for 5 hrs by ELISA; assay type: functional
Mus musculus [9] = assay: Reduction of cell invasion to peritoneum in zymosan-A-induced FVB mouse peritonitis model at 1.5 mg/kg, iv by mass spectrometry; assay type: functional; parameters: scale not given: the % may be the effect or the level left
Mus musculus [10] = assay: Induction of LXA4 production in zymosan-A-induced FVB mouse peritonitis model at 1.5 mg/kg, iv by mass spectrometry relative to control; assay type: functional
Blood [11] = assay: Induction of LXA4 production in human blood at 25 uM after 1 hr in presence of 12/15 LOX inhibitor baicalein relative to control; assay type: functional
[12] = Plasma concentration in patient at 20 mg, po after 2 hrs; assay type: ADME, organism-based; conditions: human
Summary of the method: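 Single oral 20 mg dose in humans. Plasma sampled two hours post-dose, reported as mean ± R.S.D., n=9; glucuronide measured as well.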

[13] = Drug metabolism in rat hepatocytes assessed as parent compound remaining after 2 hrs; assay type: ADME, cell-based, Hepatocyte; conditions: read-out: Stability
[14] = Drug metabolism in dog hepatocytes assessed as parent compound remaining after 2 hrs; assay type: ADME, cell-based, Canis lupus familiaris, Hepatocyte; conditions: read-out: Stability
[15] = Drug metabolism in cynomolgus monkey hepatocytes assessed as parent compound remaining after 2 hrs; assay type: ADME, cell-based, Hepatocyte; conditions: read-out: Stability
[16] = Drug metabolism in human hepatocytes assessed as parent compound remaining after 2 hrs; assay type: ADME, cell-based, Hepatocyte; conditions: read-out: Stability
[17] = Antiinflammatory activity in LPS-induced mouse […] cells assessed as PGJ2 synthesis at 10 uM relative to control; assay type: functional, RAW264.7
Mus musculus [18] = assay: Antiinflammatory activity in mouse peritonitis model assessed as reduction of pro-inflammatory cell migration into peritoneal cavity at 0.3 mg/kg, po; assay type: functional; parameters: scale not given: the % may be the effect or the level left
Summary of the method: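 Mouse peritonitis induced by thioglycollate challenge. Compound given orally, and migration of pro-inflammatory cells into the peritoneal cavity quantified.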

[19] = Antiinflammatory activity in LPS-induced mouse […] cells assessed as PGJ2 synthesis at 3 uM relative to control; assay type: functional, RAW264.7
[20] = Antiinflammatory activity in LPS-induced mouse […] cells assessed as PGJ2 synthesis at 3 uM in presence of polyclonal antiGPR18 relative to control; assay type: functional, RAW264.7
RAW [21] = assay: Antiinflammatory activity in mouse RAW cells assessed as arachidonic acid release at 1.5 uM after 1 hr by liquid scintillation counting analysis in presence of [14C]-arachidonic acid relative to control; assay type: functional
Summary of the method: (§2)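 RAW cells labelled 2 hr with 14C-arachidonic acid, then medium changed to RPMI + 0.1% BSA. Cells treated 1 hr with non-radioactive test agent added in 10 µl DMSO; DMSO alone as control. Release counted by LSC on a 0.1 ml medium aliquot, expressed as treated/control, means ± SD.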

RAW [22] = assay: Antiinflammatory activity in mouse RAW cells assessed as arachidonic acid release at 3 uM after 1 hr by liquid scintillation counting analysis in presence of [14C]-arachidonic acid relative to control; assay type: functional; summary of the method: as §2
RAW [23] = assay: Antiinflammatory activity in mouse RAW cells assessed as arachidonic acid release at 6 uM after 1 hr by liquid scintillation counting analysis in presence of [14C]-arachidonic acid relative to control; assay type: functional; summary of the method: as §2
RAW [24] = assay: Antiinflammatory activity in mouse RAW cells assessed as arachidonic acid release at 12 uM after 1 hr by liquid scintillation counting analysis in presence of [14C]-arachidonic acid relative to control; assay type: functional; summary of the method: as §2
RAW [25] = assay: Antiinflammatory activity in mouse RAW cells assessed as arachidonic acid release at 24 uM after 1 hr by liquid scintillation counting analysis in presence of [14C]-arachidonic acid relative to control; assay type: functional; summary of the method: as §2
Mus musculus [26] = organism: Mus musculus; assay: Stimulation of phospholipase A2 in mouse brain synaptosomes using [1-14C]phosphotidylcholine as substrate assessed as arachidonic acid release relative to control; assay type: subcellular

With `CCCCCCC(C)(C)c1cc(O)c2c(c1)OC(C)(C)[C@@H]1CC=C(C(=O)O)C[C@@H]21` [LENABASUM] the Activity (Rattus norvegicus [1]) was “<=60%”, the ED50 (Rattus norvegicus [2]) was 4.2 mg/kg and the Ki (Cannabinoid receptor 1) was 5.7 nM. The Activity (Mus musculus [3]) was 42.3%, the Activity (Mus musculus [4]) was 65.5% and the Activity (Mus musculus [5]) was 24%. For the same molecule, the inhibition at 10 µM [6] was 88%, the Ratio [7] was 2 and the Ratio (Blood [8]) was 2. The Activity (Mus musculus [9]) was 75%, the Ratio (Mus musculus [10]) was 7 and the Activity (Blood [11]) was greater than 90%. For the same molecule, the concentration at 2 h [12] was 0.599 µg/mL, the remaining at 2 h [13] was 103% and the remaining at 2 h [14] was 90%. The remaining at 2 h [15] was 86% and the remaining at 2 h [16] was 83%.
`CCCCC/C=C\C/C=C\C/C=C\C/C=C\CCCC(=O)NC(C)(C)C(=O)O` gave an Activity [17] of 220%.
For `CCCCCCCCCCCCCCCC(=O)NCC(=O)O` [PALMITOYL GLYCINE], the Activity [17] was 100%.
`CCCCC/C=C\C/C=C\C/C=C\C/C=C\CCCC(=O)NCC(=O)O` [ARACHIDONOYL GLYCINE] gave an Activity (Mus musculus [18]) of 60%, an Activity [17] of 213% and an Activity [19] of 100%. It also gave an Activity [20] of 50%, a T/C (RAW [21]) of 1 and a T/C (RAW [22]) of 1.2. It also gave a T/C (RAW [23]) of 1.4, a T/C (RAW [24]) of 1.85 and a T/C (RAW [25]) of 2.95.
With `CCCCC/C=C\C/C=C\C/C=C\CCCCC(=O)NCC(=O)O` the Activity [17] was 203%.
In the case of `CCCCCCCC/C=C\CCCCCCCC(=O)NC(C)(C)C(=O)O`, the Activity [17] is reported as 118%.
Work on `CCCCCc1cc(O)c2c(c1)OC(C)(C)[C@@H]1CCC(C(=O)O)=C[C@@H]21` yielded an Activity (Mus musculus [26]) of 20%.
In the case of `CCCCC/C=C\C/C=C\C/C=C\C/C=C\CCCC(=O)N[C@@H](C)C(=O)O`, the Activity [17] is reported as 212%.
